Data set [1] deals with DU-145. The data set is described as follows: Metabolic stability in human DU145 cells assessed as sodium ((2R,3S,4R,5R)-5-(4-amino-7H-pyrrolo[2,3-d]pyrimidin-7-yl)-3,4-dihydroxytetrahydrofuran-2-yl)methyl hydrogentriphosphate-NTP formation per million of cells at 10 uM after 6 hrs by LC/MS/MS analysis. The settings on record: du-145, 6 h. The data set is classed as ADME, cell-based. A digest of the protocol: (§1)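 Du145 seeded at 60% confluence in MEM/10% FBS; next day exposed to 10 μM compound for 6 or 24 h. Cells trypsinized, extracted in 70% MeOH, dried, resuspended in 1 mM ammonium phosphate pH 8.5. Nucleoside, NMP and NTP quantified by ion-pairing (dimethylhexylamine) LC/MS/MS against untreated-cell-extract standard curves; pmol per million cells.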

Data set [2] deals with DU-145. The data set is described as follows: Metabolic stability in human DU145 cells assessed as sodium ((2R,3S,4R,5R)-5-(4-amino-7H-pyrrolo[2,3-d]pyrimidin-7-yl)-3,4-dihydroxytetrahydrofuran-2-yl)methyl hydrogenphosphate-NMP formation per million of cells at 10 uM after 24 hrs by LC/MS/MS analysis. The data set is classed as ADME, cell-based. To be noted: du-145, 24 h. The gist of the method: as §1

The next data set relates to A549. The data set is described as follows: Cytostatic activity against human A549 cells after 5 days by SRB assay. The class given is functional. The settings on record: A549, 120 h. The gist of the method:
(§2)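 Cells seeded per line density, overnight at 37 °C; day-zero plate TCA-fixed. 5-fold serial dilutions added, 5-day incubation; TCA fixation, 0.057% SRB in 1% acetic acid 30 min, dye dissolved in 10 mM Tris pH 10.5, A500. Growth relative to day-zero and untreated; GIC50 from sigmoidal dose–response fit; mean of two independent experiments.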

Data set [3] relates to DU-145. Briefly: Cytostatic activity against human DU145 cells after 5 days by SRB assay. To be noted: DU-145, 120 h. The class given is functional. A digest of the protocol:
as §2
A general note: Sulforhodamine B stains cellular protein and so reports cell mass.

Data set [4] in a line: Cytostatic activity against human Hs578 cells after 5 days by SRB assay. The class given is functional. To be noted: Hs578, 120 h. The gist of the method:
as §2

The subject of another data set is L1210. The data set is described as follows: Cytotoxicity against mouse L1210 cells after 3 days by MTT assay. The data set is classed as functional, cell-based. To be noted: L1210, 72 h.
The next data set deals with MCF7. The data set is described as follows: Cytotoxicity against human MCF7 cells after 3 days by MTT assay. The data set is classed as functional, cell-based. To be noted: MCF7, 72 h.
The next data set has as its system MDA-MB-231. Briefly: Cytotoxicity against human MDA-MB-231 cells after 3 days by MTT assay. The data set is classed as functional, cell-based. To be noted: MDA-MB-231, 72 h. On the technique in general: Formazan colour is commonly taken as a measure of viable cells.
Another data set has as its system LNCaP. The data set is described as follows: Cytotoxicity against human LNCAP cells after 3 days by MTT assay. The class given is functional, cell-based. The settings on record: 72 h.
Data set [5] can be described thus: Cytotoxicity against human NCI-H146 cells after 3 days by MTT assay. The data set is classed as functional, cell-based. To be noted: NCI-H146, 72 h.
Another data set concerns HeLa. The data set is described as follows: Cytotoxicity against human HeLa cells after 3 days by MTT assay. The data set is classed as functional, cell-based. The settings on record: 72 h.
In a further data set the test system is SK-MEL-2. The data set is described as follows: Cytotoxicity against human SK-MEL-2 cells after 3 days by MTT assay. The class given is functional, cell-based. The settings on record: SK-MEL-2, 72 h.
The next data set concerns HPAC. The data set is described as follows: Cytotoxicity against human HPAC cells after 3 days by MTT assay. The data set is classed as functional, cell-based. To be noted: 72 h.
A short description of data set [6]: Cytotoxicity against mouse P388D1 cells after 3 days by MTT assay. The settings on record: P388D1, 72 h. The class given is functional, cell-based.
In another data set the test system is BJ. The data set is described as follows: Cytotoxicity against human BJ cells after 3 days by MTT assay. The data set is classed as cell-based. To be noted: 72 h.
Data set [7] relates to CCRF-CEM. The data set is described as follows: Induction of apoptosis in human CCRF-CEM cells at 5 time GI50 after 4 to 8 hrs using propidium iodide staining by flow cytometry. The class given is functional, cell-based. The gist of the method:
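CCRF-CEM at 5 × 10^5 cells/ml in RPMI 1640/10% FCS, 37 °C, exposed to 1× or 5× GIC50; vehicle controls in parallel. Ethanol-fixed, RNase-treated, propidium iodide stained, flow cytometry; apoptosis taken as % sub-G1 particles (logarithmic mode).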
A general note: A flow cytometer gives signals particle by particle.

Data set [8] concerns CCRF-CEM. Briefly: Inhibition of DNA synthesis in human CCRF-CEM cells assessed as BrdU incorporation at 1 to 5 times GI50 after 1 hr by FACS analysis. The class given is functional, cell-based. To be noted: in the assay text read “at 5 times GI50 after longer incubation” for “at 1 to 5 times GI50 after 1 hr”. A digest of the protocol: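 CCRF-CEM cultured as for cell cycle (1× or 5× GIC50), pulsed with 10 μM BrdU for 30 min before harvest. Ethanol-fixed, DNA denatured in 2 M HCl, anti-BrdU then FITC secondary antibody, propidium iodide/RNase counterstain, flow cytometry at 488 nm.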

Data set [9] is described as follows: Antitumor activity against mouse P388D1 cells xenografted in DBA/2 mouse assessed as increase of lifespan at 75 mg/kg, ip qd administered as 2 cycles on day 1 to 3 and day 8 to 10. The data set is classed as functional. To be noted: route intraperitoneal. A digest of the protocol: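 P388D1 mouse leukemia cells, grown in RPMI with 10% FBS, were implanted ip at 10^5 cells per mouse on day 0 into female DBA/2 mice (18–22 g, SPF) and randomized 10 per group. Dosing was once daily ip in 50% PEG400/deionized water (pH 7.0) on days 1–3 and 8–10, with vehicle for controls. Deaths were recorded daily, and MST and %ILS were calculated.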

Data set [10] is described as follows: Antitumor activity against mouse P388D1 cells xenografted in DBA/2 mouse assessed as increase of lifespan at 35 mg/kg, ip qd administered as 2 cycles on day 1 to 3 and day 8 to 10. The settings on record: route intraperitoneal.

Active and inactive are the calls of the source. No cut-off for these calls is given here. Where only a bound is given, the exact number is not on record here.

For the molecule `Nc1ncnc2c1c(-c1cccs1)cn2[C@@H]1O[C@H](CO)[C@@H](O)[C@H]1O`, the figures for the Stability with DU-145 [1] and in the data set on DU-145 [2] were 0.53 pmol and 64 pmol, respectively. For the same molecule, the GI50 in the data set on A549 worked out at 7 nM; with DU-145 [3] it was 133 nM; in data set [4], 12 nM. Further, the IC50 in the data set on L1210 is 115 nM; in the data set with MCF7, 528 nM; with MDA-MB-231, 26 nM; in the data set with LNCaP it was 18 nM; in data set [5], over 10000 nM; in the data set on HeLa, 33 nM. Further, the IC50 was determined as 1980 nM in the data set with SK-MEL-2, 70 nM in the data set on HPAC, 28 nM in data set [6] and 9850 nM in the data set with BJ. In the data set on CCRF-CEM [7], the result was Active. Also, the inhibition entry in the data set on CCRF-CEM [8] was “Active”. Further, the Activity is 29% in data set [9] and 28% in data set [10].

In general, GI50 refers to the concentration at which growth is held to half of that of the control. Low values mean more potent growth inhibition, high ones less potent growth inhibition. A word on the IC50: it is the point on the concentration scale where inhibition reaches its midpoint. Lower therefore signals greater potency.

The values above are taken from ChEMBL document CHEMBL1811802, “Synthesis and significant cytostatic activity of 7-hetaryl-7-deazaadenosines” (J Med Chem, 2011).
